# Measured values taken from ChEMBL document CHEMBL1156597, “Structure-activity relationship of kahalalide F synthetic analogues” (J Med Chem, 2008).
# Columns and labels:
# DU-145 = experiment: Cytotoxicity against human DU145 cells after 48 hrs by SRB assay; format: functional, cell-based; settings: Homo sapiens, DU-145, 48 h; for CC50: read-out: LC50 (the source's name)
# In short: (§1)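 Cells grown in RPMI 1640 with 10% FBS and penicillin/streptomycin at 37 °C and 5% CO₂, trypsinized, then seeded at 5 × 10³/well. After 18 h drug-free attachment, samples in DMSO/EtOH/PBS (0.5:0.5:99) were added for 48 h continuous exposure. Cells were fixed with cold TCA (1 h, 4 °C) and stained with SRB (10 min). Tris-solubilized stain read at 490 nm. Triplicate wells, mean ± SD; GI₅₀ derived.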
# LNCaP = experiment: Cytotoxicity against human LNcaP cells after 48 hrs by SRB assay; format: functional; settings: for CC50: read-out: LC50 (the source's name); in short: as §1
# [1] = Cytotoxicity against human IGROV cells after 48 hrs by SRB assay; format: functional; settings: for CC50: read-out: LC50 (the source's name); in short: as §1
# [2] = Cytotoxicity against human IGROV-ET cells after 48 hrs by SRB assay; format: functional; settings: for CC50: read-out: LC50 (the source's name); in short: as §1
# SK-BR-3 = experiment: Cytotoxicity against human SKBR3 cells after 48 hrs by SRB assay; format: functional; settings: SK-BR-3, 48 h; for GI50: read-out: GI50; for CC50: read-out: LC50 (the source's name); in short: as §1
# SK-MEL-28 = experiment: Cytotoxicity against human SK-MEL-28 cells after 48 hrs by SRB assay; format: functional, cell-based; settings: Homo sapiens, SK-MEL-28, 48 h; for CC50: read-out: LC50 (the source's name); in short: as §1
# A549 = experiment: Cytotoxicity against human A549 cells after 48 hrs by SRB assay; format: functional, cell-based; settings: Homo sapiens, A549, 48 h; in short: as §1
# K562 = experiment: Cytotoxicity against human K562 cells after 48 hrs by SRB assay; format: functional; settings: K562, 48 h; for CC50: read-out: LC50 (the source's name); in short: as §1
# PANC-1 = experiment: Cytotoxicity against human PANC1 cells after 48 hrs by SRB assay; format: functional; settings: PANC-1, 48 h; for CC50: read-out: LC50 (the source's name); in short: as §1
# HT-29 = experiment: Cytotoxicity against human HT29 cells after 48 hrs by SRB assay; format: functional, cell-based; settings: Homo sapiens, HT-29, 48 h; for CC50: read-out: LC50 (the source's name); in short: as §1
# LoVo [3] = experiment: Cytotoxicity against human LoVo cells after 48 hrs by SRB assay; format: functional; settings: for CC50: read-out: LC50 (the source's name)
# LoVo [4] = experiment: Cytotoxicity against human doxorubicin resistant LoVo cells after 48 hrs by SRB assay; format: functional; settings: for CC50: read-out: LC50 (the source's name); in short: as §1
# HeLa = experiment: Cytotoxicity against human HeLa cells after 48 hrs by SRB assay; format: functional; settings: for CC50: read-out: LC50 (the source's name); in short: as §1
# [5] = Cytotoxicity against human HeLa-APL cells after 48 hrs by SRB assay; format: functional; in short: as §1
SMILES,GI50 (DU-145; read-out: GI50),CC50 (DU-145),GI50 (LNCaP),TGI (LNCaP),CC50 (LNCaP),GI50 ([1]; read-out: GI50),CC50 [1],CC50 [2],TGI (SK-BR-3),GI50 (SK-BR-3),CC50 (SK-BR-3),CC50 (SK-MEL-28),LC50 (A549),CC50 (K562),CC50 (PANC-1),CC50 (HT-29),CC50 (LoVo [3]),CC50 (LoVo [4]),CC50 (HeLa),LC50 (concentration giving 50% net cell kill) [5],other results
C/C=C1\NC(=O)[C@H](Cc2ccccc2)NC(=O)[C@@H](C(C)C)NC(=O)[C@@H]([C@H](C)CC)NC(=O)[C@H](NC(=O)[C@H](NC(=O)[C@H](CCCN)NC(=O)[C@H]2CCCN2C(=O)[C@H](NC(=O)[C@@H](NC(=O)[C@@H](NC(=O)[C@H](NC(=O)CC[C@@H](C)CC)C(C)C)[C@@H](C)OC(=O)C(F)(F)F)C(C)C)C(C)C)[C@H](C)CC)[C@H](C)OC(=O)[C@H](C(C)C)NC1=O,617 nM,914 nM,610 nM,1020 nM,1400 nM,287 nM,508 nM,468 nM,218 nM,203 nM,141 nM,839 nM,101 nM,181 nM,1660 nM,271 nM,310 nM,1400 nM,818 nM,892 nM,GI50 (DU-145): 752 nM; GI50 [1]: 345 nM; GI50 [2]: 191 nM; GI50 ([2]; read-out: GI50): 231 nM; GI50 (SK-MEL-28): 772 nM; GI50 (SK-MEL-28; read-out: GI50): 716 nM; GI50 (A549): 882 nM; GI50 (A549; read-out: GI50): 7700 nM; GI50 (PANC-1): 1430 nM; TGI (PANC-1): 1660 nM; GI50 (HT-29): 241 nM; TGI (HT-29): 257 nM; GI50 (LoVo [3]): 212 nM; TGI (LoVo [3]): 257 nM; GI50 (LoVo [4]): 189 nM; TGI (LoVo [4]): 222 nM; GI50 (HeLa): 294 nM; TGI (HeLa): 553 nM; GI50 [5]: 499 nM; TGI [5]: 745 nM
C/C=C1\NC(=O)[C@H](Cc2ccccc2)NC(=O)[C@@H](C(C)C)NC(=O)[C@@H]([C@H](C)CC)NC(=O)[C@H](NC(=O)[C@H](NC(=O)[C@H](CCCNC(=O)CCCC[C@@H]2SC[C@@H]3NC(=O)N[C@@H]32)NC(=O)[C@H]2CCCN2C(=O)[C@H](NC(=O)[C@@H](NC(=O)[C@@H](NC(=O)[C@H](NC(=O)CCCC(C)C)C(C)C)[C@@H](C)O)C(C)C)C(C)C)[C@H](C)CC)[C@H](C)OC(=O)[C@H](C(C)C)NC1=O,854 nM,814 nM,816 nM,810 nM,805 nM,369 nM,342 nM,385 nM,267 nM,322 nM,90.5 nM,974 nM,128 nM,1680 nM,2010 nM,164 nM,288 nM,2180 nM,716 nM,996 nM,GI50 (DU-145): 836 nM; GI50 [1]: 351 nM; GI50 [2]: 488 nM; GI50 ([2]; read-out: GI50): 618 nM; GI50 (SK-MEL-28): 974 nM; GI50 (SK-MEL-28; read-out: GI50): 959 nM; GI50 (PANC-1): 1990 nM; TGI (PANC-1): 2360 nM; GI50 (HT-29): 362 nM; TGI (HT-29): 316 nM; GI50 (LoVo [3]): 317 nM; TGI (LoVo [3]): 303 nM; GI50 (LoVo [4]): 328 nM; TGI (LoVo [4]): 354 nM; GI50 (HeLa): 382 nM; TGI (HeLa): 580 nM; GI50 [5]: 985 nM; TGI [5]: 989 nM
C/C=C1\NC(=O)[C@H](Cc2ccccc2)NC(=O)[C@@H](C(C)C)NC(=O)[C@@H]([C@H](C)CC)NC(=O)[C@H](NC(=O)[C@H](NC(=O)[C@H](CCCN)NC(=O)[C@H]2CCCN2C(=O)[C@H](NC(=O)[C@@H](NC(=O)[C@@H](NC(=O)[C@H](NC(=O)C2CCC(C)CC2)C(C)C)[C@@H](C)O)C(C)C)C(C)C)[C@H](C)CC)[C@H](C)OC(=O)[C@H](C(C)C)NC1=O (stereo not given in full),690 nM,839 nM,1070 nM,1170 nM,1260 nM,526 nM,441 nM,426 nM,298 nM,350 nM,1030 nM,1100 nM,1340 nM,1810 nM,2300 nM,642 nM,3200 nM,319 nM,892 nM,977 nM,GI50 (DU-145): 788 nM; GI50 [1]: 477 nM; GI50 [2]: 503 nM; GI50 ([2]; read-out: GI50): 598 nM; TGI (SK-MEL-28): 1060 nM; GI50 (SK-MEL-28; read-out: GI50): 1010 nM; TGI (A549): 1180 nM; GI50 (A549; read-out: GI50): 1040 nM; GI50 (PANC-1): 2660 nM; TGI (PANC-1): 4530 nM; GI50 (HT-29): 551 nM; TGI (HT-29): 554 nM; GI50 (LoVo [3]): 244 nM; TGI (LoVo [3]): 280 nM; GI50 (LoVo [4]): 340 nM; TGI (LoVo [4]): 329 nM; GI50 (HeLa): 904 nM; TGI (HeLa): 897 nM; GI50 [5]: 633 nM; TGI [5]: 810 nM
C/C=C1\NC(=O)[C@H](Cc2c[nH]c3ccccc23)NC(=O)[C@@H](C(C)C)NC(=O)[C@@H]([C@H](C)CC)NC(=O)[C@H](NC(=O)[C@H](NC(=O)[C@H](CCCN)NC(=O)[C@H]2CCCN2C(=O)[C@H](NC(=O)[C@@H](NC(=O)[C@@H](NC(=O)[C@H](NC(=O)CCCC(C)C)C(C)C)[C@@H](C)O)C(C)C)C(C)C)[C@H](C)CC)[C@H](C)OC(=O)[C@H](C(C)C)NC1=O,832 nM,785 nM,2060 nM,1610 nM,1400 nM,87.5 nM,57.4 nM,418 nM,383 nM,345 nM,425 nM,1390 nM,1380 nM,2550 nM,2390 nM,1190 nM,1430 nM,1470 nM,935 nM,975 nM,GI50 (DU-145): 823 nM; GI50 [1]: 71.8 nM; GI50 [2]: 439 nM; GI50 ([2]; read-out: GI50): 461 nM; TGI (A549): 1490 nM; GI50 (A549; read-out: GI50): 1610 nM; GI50 (K562): 4840 nM; TGI (K562): 4700 nM; GI50 (HT-29): 1050 nM; TGI (HT-29): 1510 nM; GI50 (LoVo [3]): 628 nM; TGI (LoVo [3]): 957 nM; GI50 (LoVo [4]): 507 nM; TGI (LoVo [4]): 659 nM; GI50 (HeLa): 1360 nM; TGI (HeLa): 1130 nM; GI50 [5]: 1360 nM; TGI [5]: 1150 nM
C/C=C1\NC(=O)[C@H](Cc2ccccc2)NC(=O)[C@@H](C(C)C)NC(=O)[C@@H](C(C)C)NC(=O)[C@H](NC(=O)[C@H](NC(=O)[C@H](CCCN)NC(=O)[C@H]2CCCN2C(=O)[C@H](NC(=O)[C@@H](NC(=O)[C@@H](NC(=O)[C@H](NC(=O)CCCC(C)C)C(C)C)[C@@H](C)O)C(C)C)C(C)C)C(C)C)[C@H](C)OC(=O)[C@H](C(C)C)NC1=O,1360 nM,1020 nM,2340 nM,1960 nM,1160 nM,–,762 nM,719 nM,2310 nM,2120 nM,1450 nM,1660 nM,2000 nM,2500 nM,2190 nM,3160 nM,2480 nM,1940 nM,1120 nM,1690 nM,TGI (DU-145): 1180 nM; TGI (SK-MEL-28): 1650 nM; GI50 (SK-MEL-28; read-out: GI50): 1640 nM; TGI (A549): 3790 nM; GI50 (A549; read-out: GI50): 2400 nM; GI50 (PANC-1): 4710 nM; TGI (PANC-1): 3910 nM; GI50 (HT-29): 2500 nM; TGI (HT-29): 2810 nM; GI50 (LoVo [3]): 2460 nM; TGI (LoVo [3]): 2460 nM; GI50 (LoVo [4]): 1430 nM; TGI (LoVo [4]): 1670 nM; GI50 (HeLa): 1400 nM; TGI (HeLa): 1260 nM; GI50 [5]: 2730 nM; TGI [5]: 2790 nM
C/C=C1\NC(=O)[C@@H](Cc2ccccc2)NC(=O)[C@H](C(C)C)NC(=O)[C@H]([C@H](C)CC)NC(=O)[C@@H](NC(=O)[C@@H](NC(=O)[C@@H](CCCN)NC(=O)[C@@H]2CCCN2C(=O)[C@@H](NC(=O)[C@H](NC(=O)[C@H](NC(=O)[C@@H](NC(=O)CCCC(C)C)C(C)C)[C@@H](C)O)C(C)C)C(C)C)[C@H](C)CC)[C@H](C)OC(=O)[C@H](C(C)C)NC1=O,–,10600 nM,–,–,4920 nM,161000 nM,72000 nM,2130 nM,–,–,1690 nM,1770 nM,1920 nM,25300 nM,8900 nM,3790 nM,5540 nM,4080 nM,1910 nM,2360 nM,TGI [1]: 134000 nM; GI50 (K562): 2530 nM; TGI (K562): 10500 nM
